Experimental data taken from ChEMBL document CHEMBL5661977, “BI 6727, a Polo-like kinase inhibitor with improved pharmacokinetic profile and broad antitumor activity” (Clin Cancer Res, 2009).
The source made the active and inactive calls. No cut-off for these calls is given here.

Experiments:
HCT-116 [1] = experiment: Antitumor activity against human HCT-116 cells xenografted in BomTac:NMRI-Foxn1nu mouse assessed as early apoptosis at 40 mg/kg, iv 24 hrs after administration by tunel staining based immunohistochemistry analysis; type: functional, organism-based
Procedure, shortened: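 Female nude mice bore s.c. HCT 116 tumors (~200 mm³) and received a single i.v. 40 mg/kg dose or vehicle (n=3 per group per time). Tumor, small intestine and large intestine were taken at 6, 24 and 48 h. Frozen sections were stained for pSer10 histone H3 (immunoperoxidase) or by TUNEL. Positive area was calculated as % of tumor cell area; Student's t test.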

[2] = Clearance in BomTac:NMRI-Foxn1nu mouse at 35 mg/kg, iv by HPLC-MS/MS analysis; type: ADME, organism-based; settings: in vivo
Procedure, shortened: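 Female nude mice, n = 3, single i.v. dose (vehicle 0.1 N HCl diluted with 0.9% NaCl, 10 mL/kg). BI 6727 measured in EDTA plasma at several times by HPLC-MS/MS with internal standard. Parameters came from noncompartmental analysis. Terminal half-life was taken from the last two time points after i.v. dosing.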

HCT-116 [3] = experiment: Antitumor activity against human HCT-116 cells xenografted in BomTac:NMRI-Foxn1nu mouse assessed as T/C at 30 mg/kg, iv administered once a week upto 6 weeks relative to control; type: functional
Procedure, shortened: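 Female nude mice bore s.c. HCT 116 (2×10^6 cells), NCI-H460 (1×10^6 cells) or serially transplanted CXB1 tumor pieces. At ~50–100 mm³, mice were randomized into groups of 10 and dosed i.v. (0.1 N HCl/saline) or by gavage (0.5% hydroxyethyl-cellulose) at 10 mL/kg. Calipers read thrice weekly, volume = length×width²×π/6. T/C from median volumes on the last day.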

HCT-116 [4] = experiment: Antimitotic activity against human HCT-116 cells assessed as inhibition of cell proliferation incubated for 72 hrs by Alamar blue based fluorescence spectrophotometric analysis; type: functional; settings: HCT-116, 72 h
Procedure, shortened: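 Cancer cell lines were cultured per supplier instructions and exposed to various inhibitor concentrations for 72 h. Growth was read as Alamar blue conversion by fluorescence. EC50 (50% growth inhibition) was extrapolated from the dose-response curve fit.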

[5] = AUC (0-24hrs) in BomTac:NMRI-Foxn1nu mouse at 50 mg/kg, po by HPLC-MS/MS analysis; type: ADME, organism-based; settings: in vivo
Procedure, shortened: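 Single oral dose to female nude mice or male Wistar rats. EDTA plasma was collected over 24 h and quantified by LC-MS/MS after extraction with internal standard. AUC0-24 was calculated from the concentration-time profile by the trapezoidal rule using noncompartmental analysis.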

clearance [2]: 10 mL/min/kg
EC50 (HCT-116 [4]): 0.023 µM
AUC(0-t) [5]: 58 µM·h
Structure (SMILES): CC[C@@H]1C(=O)N(C)c2cnc(Nc3ccc(C(=O)N[C@H]4CC[C@H](N5CCN(CC6CC6)CC5)CC4)cc3OC)nc2N1C(C)C [VOLASERTIB]
Activity (HCT-116 [1]): Active
T/C (HCT-116 [3]): 3%
